Results on 40 compounds are retold here after PubChem BioAssay.

Values without a mark were called inactive. Calls of active or inactive are those of the source.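 How the source made its calls, unless noted: active means viability at or under a set limit in both replicates, limit being median viability minus 3 SD (cut at about 48% in these data, passing the limit was not always enough); inconclusive means at or under the limit in just one replicate; inactive means at or above the limit in both replicates.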

The nature of the first assay: HUVEC growth inhibition – cell-based, human, primary screen (AID 575;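 active means viability at or below 30% in both replicate assays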;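 further: 100% = median of untreated cell wells with 0.1% DMSO on each plate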). The settings on record: HUVEC proliferation, CellTiter-Glo luminescence, 72 h; at 10 µM; stronger effect = lower value. In short, it runs like this: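 Material: primary human umbilical vein endothelial cells / Schedule: 72 h exposure, 37 °C, 5% CO2, 30 min RT equilibration / Signal: ATP-based CellTiter-Glo luminescent read / Read-out basis: percent of median DMSO-control luminescence / Control set: 32 DMSO-only cell-control wells (high), 32 MePR drug-control wells (low) per plate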
In general terms: ATP-based viability assays read luminescence as a measure of living cells.
On to `COc1ccc(C(=O)Nn2c(SCC(=O)NCC3CCCO3)nc3ccccc3c2=O)cc1` (stereo not given), for which the viability (usually a read-out of living cells in per cent, often relative to untreated cells) was 76.8%.

Take `COc1ccc(Cc2nnc3n2N=C(c2cc4ccccc4o2)CS3)cc1OC`: the viability was 64.4%.

On to `CC1(C)OC(=O)N(c2cccnc2)C1(C)O` (stereo not given), for which the viability is 100%.

Regarding `O=c1/c(=C/c2ccco2)sc2nc(-c3ccccc3Br)nn12`, the viability was 99.8%.

With `CC1Cc2ccccc2N1C(=O)CSc1nc2ccccc2n1CC(=O)N1CCOCC1` (stereo not given), the viability was 94%.

`Cc1oc(-c2ccccc2F)nc1CS(=O)(=O)CC(=O)N1CCCCCC1`: the viability was 101%.

Regarding `O=C(NCc1cccnc1)c1ccc(Cl)c(Cl)c1`, the viability is 95.2%.

For the compound `COc1cccc(C(=O)Nc2ccc(NC(C)=O)cn2)c1`, the viability was 92.4%.

With `CCN(C(=O)CN1CCN(c2ccccc2OC)CC1)c1c(N)n(Cc2ccccc2)c(=O)[nH]c1=O`, the viability was 98.7%.

Regarding `CCOC(=O)n1c(SCC(=O)N(CC)CC)nc2ccccc21`, the viability is 105%.

Take `CCOC(=O)C1CCN(c2c(NC3CCCCCCC3)c(=O)c2=O)CC1`: the viability is 92.2%.

Consider `CCOC(=O)NC(=O)CSc1nnnn1-c1ccc(Cl)cc1`, for which the viability is 104%.

Regarding `COc1cccc(-n2c(C)nc3c(cnn3-c3ccc(Cl)cc3)c2=O)c1`, the viability is 79.8%.

With `CN(CC(O)COCc1cccs1)C1CCCCC1` (stereo not given), the viability was 93.2%.

In the case of `O=C(O)CSc1ccc2ccccc2n1`, the viability was 106%.

For `CN(C)Cc1c(O)ccc2oc(Cc3ccccc3)cc12`, the viability was 91.2%.

On to `COC(=O)c1[nH]c(C)c(/C(O)=C2\C(=O)C(=O)N(CCN(C)C)C2c2ccccc2OC)c1C` (stereo not given), for which the viability was 79%.

Turning to `CC1(C)Cc2c(sc3c2c(=N)n(Cc2ccco2)c(=O)n3Cc2ccccc2)CO1`, the viability was 90.1%.

With `CCn1nnnc1SCC(=O)N1CCOCC1`, the viability is 101%.

Turning to `CN(C)c1ccc(C=Nc2ccc(N(C)C)cc2)cc1`, the viability is 74.2%.

As to `CCCC(=O)Nc1ccc(OCC(=O)OC)cc1`, the viability was 89.9%.

On to `CCn1cc(C(=O)NCCN(C)CCc2ccccc2)c(=O)c2cc(S(=O)(=O)N(C)C)ccc21`, for which the viability is 75.9%.

As for `COc1cccc(-c2cc(C(=O)N3CCCc4ccccc43)no2)c1`, the viability is 94.6%.

On to `O=C(Cn1c(NCCO)nc2ccccc21)c1ccccc1`, for which the viability was 99.6%.

With `CCOC(=O)N1CCC(N2C(=O)c3ccccc3C2Nc2cccnc2)CC1` (stereo not given), the viability was 112%.

For the compound `CCCCCCNS(=O)(=O)c1ccc(Cl)s1`, the viability was 81.9%.

`COC(=O)c1cc(=O)n2c(-c3ccc(OC)cc3)csc2n1`: the viability is 96.2%.

On to `COC(=O)/C=c1/s/c(=C(/C#N)C(=O)N2CCOCC2)n(-c2ccccc2)c1=O`, for which the viability is 98.8%.

As to `CCOc1ccc2[nH]cc(C(=O)N3CCN(CC)CC3)c(=O)c2c1`, the viability is 91.2%.

As for `CCCCN(CCCNC(=O)C1CCN(S(=O)(=O)CC)CC1)c1ccccc1`, the viability is 97.3%.

With `COc1ccc(-c2nnn(CCc3nn[nH]n3)n2)cc1OC`, the viability is 96.9%.

Regarding `CCCCC(=NCCO)C1=C(O)C(C(=O)OC)C(C)(C)CC1=O` (stereo not given), the viability is 99.7%.

With `COC1CCCCC1NS(=O)(=O)c1ccccc1` (stereo not given), the viability is 97.8%.

For the compound `Nc1c(N2CCCCC2)c(=O)[nH]c(=O)n1-c1ccccc1`, the viability is 102%.

In the case of `O=C(CN1C(=O)CCSc2ccccc21)Nc1ccc2c(c1)OCO2`, the viability was 97.6%.

For the compound `Cc1cc(C)c2oc(=O)cc(CN3CCOCC3)c2c1`, the viability was 87.3%.

As to `OCc1nc2ccccc2n1CCCOc1ccccc1`, the viability was 90.6%.

In the case of `CC(C)(C)c1ccc2c(c1)OCC(C(=O)O)O2` (stereo not given), the viability was 99.3%.

Take `O=C1C2C3C=CC(C3=C3CCCCC3)C2C(=O)N1c1ccccc1` (stereo not given): the viability is 103%.

In the case of `CCCN1C(=O)c2cc(C(=O)O)ccc2C1O` (stereo not given), the viability was 90.1%.

A short description of the next assay: growth inhibitors of H69AR lung tumor, primary screen, human, duplicate replicates (AID 580).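 Further: 100% = mean luminescence of untreated wells and 0% = no signal.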 To be noted: H69AR lung tumor cells viability, ATP luminescence, 72 h; at 10 µM; stronger effect = lower value.
Regarding `COc1ccc(C(=O)Nn2c(SCC(=O)NCC3CCCO3)nc3ccccc3c2=O)cc1` (stereo not given), the viability was 83.8%.

In the case of `COc1ccc(Cc2nnc3n2N=C(c2cc4ccccc4o2)CS3)cc1OC`, the viability was 35% (active).

For `CC1(C)OC(=O)N(c2cccnc2)C1(C)O` (stereo not given), the viability was 91.5%.

In the case of `O=c1/c(=C/c2ccco2)sc2nc(-c3ccccc3Br)nn12`, the viability is 92.4%.

On to `CC1Cc2ccccc2N1C(=O)CSc1nc2ccccc2n1CC(=O)N1CCOCC1` (stereo not given), for which the viability is 97.8%.

As for `Cc1oc(-c2ccccc2F)nc1CS(=O)(=O)CC(=O)N1CCCCCC1`, the viability was 100%.

`O=C(NCc1cccnc1)c1ccc(Cl)c(Cl)c1`: the viability is 96.8%.

For `COc1cccc(C(=O)Nc2ccc(NC(C)=O)cn2)c1`, the viability was 106%.

Take `CCN(C(=O)CN1CCN(c2ccccc2OC)CC1)c1c(N)n(Cc2ccccc2)c(=O)[nH]c1=O`: the viability was 100%.

Consider `CCOC(=O)n1c(SCC(=O)N(CC)CC)nc2ccccc21`, for which the viability was 101%.

With `CCOC(=O)C1CCN(c2c(NC3CCCCCCC3)c(=O)c2=O)CC1`, the viability was 79.7%.

Take `CCOC(=O)NC(=O)CSc1nnnn1-c1ccc(Cl)cc1`: the viability was 106%.

With `COc1cccc(-n2c(C)nc3c(cnn3-c3ccc(Cl)cc3)c2=O)c1`, the viability is 76.3%.

Consider `CN(CC(O)COCc1cccs1)C1CCCCC1` (stereo not given), for which the viability is 106%.

As to `O=C(O)CSc1ccc2ccccc2n1`, the viability was 90%.

`CN(C)Cc1c(O)ccc2oc(Cc3ccccc3)cc12`: the viability is 91%.

For the compound `COC(=O)c1[nH]c(C)c(/C(O)=C2\C(=O)C(=O)N(CCN(C)C)C2c2ccccc2OC)c1C` (stereo not given), the viability is 84.3%.

Consider `CC1(C)Cc2c(sc3c2c(=N)n(Cc2ccco2)c(=O)n3Cc2ccccc2)CO1`, for which the viability was 71.9%.

On to `CCn1nnnc1SCC(=O)N1CCOCC1`, for which the viability is 97.6%.

For `CN(C)c1ccc(C=Nc2ccc(N(C)C)cc2)cc1`, the viability was 70.4%.

With `CCCC(=O)Nc1ccc(OCC(=O)OC)cc1`, the viability is 98.9%.

Consider `CCn1cc(C(=O)NCCN(C)CCc2ccccc2)c(=O)c2cc(S(=O)(=O)N(C)C)ccc21`, for which the viability is 81.2%.

For the compound `COc1cccc(-c2cc(C(=O)N3CCCc4ccccc43)no2)c1`, the viability was 92.4%.

For `O=C(Cn1c(NCCO)nc2ccccc21)c1ccccc1`, the viability is 104%.

In the case of `CCOC(=O)N1CCC(N2C(=O)c3ccccc3C2Nc2cccnc2)CC1` (stereo not given), the viability was 85.7%.

Consider `CCCCCCNS(=O)(=O)c1ccc(Cl)s1`, for which the viability is 89.1%.

Take `COC(=O)c1cc(=O)n2c(-c3ccc(OC)cc3)csc2n1`: the viability is 92.6%.

In the case of `COC(=O)/C=c1/s/c(=C(/C#N)C(=O)N2CCOCC2)n(-c2ccccc2)c1=O`, the viability was 88.8%.

As for `CCOc1ccc2[nH]cc(C(=O)N3CCN(CC)CC3)c(=O)c2c1`, the viability is 89.6%.

As for `CCCCN(CCCNC(=O)C1CCN(S(=O)(=O)CC)CC1)c1ccccc1`, the viability was 96.6%.

As to `COc1ccc(-c2nnn(CCc3nn[nH]n3)n2)cc1OC`, the viability is 95.5%.

For `CCCCC(=NCCO)C1=C(O)C(C(=O)OC)C(C)(C)CC1=O` (stereo not given), the viability is 89.5%.

As for `COC1CCCCC1NS(=O)(=O)c1ccccc1` (stereo not given), the viability is 97.7%.

As for `Nc1c(N2CCCCC2)c(=O)[nH]c(=O)n1-c1ccccc1`, the viability is 109%.

Regarding `O=C(CN1C(=O)CCSc2ccccc21)Nc1ccc2c(c1)OCO2`, the viability is 103%.

Regarding `Cc1cc(C)c2oc(=O)cc(CN3CCOCC3)c2c1`, the viability was 91.4%.

As to `OCc1nc2ccccc2n1CCCOc1ccccc1`, the viability is 103%.

For the compound `CC(C)(C)c1ccc2c(c1)OCC(C(=O)O)O2` (stereo not given), the viability is 106%.

`O=C1C2C3C=CC(C3=C3CCCCC3)C2C(=O)N1c1ccccc1` (stereo not given): the viability was 95.8%.

For `CCCN1C(=O)c2cc(C(=O)O)ccc2C1O` (stereo not given), the viability was 103%.
